Format in all cases: functional
Assay [1] deals with Rattus norvegicus. Briefly: Antiinflammatory activity against carrageenan-induced edema in Sprague-Dawley rat at 25 mg/kg, po. In short, it runs like this:
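Oral gavage dosing as a homogenized suspension in 0.5% carboxymethylcellulose (1 mL/100 g); controls got vehicle; indomethacin 6 mg/kg p.o. positive control. After 60 min, 0.1 mL 1% carrageenan in saline injected into the right hind plantar surface. Paw volume read by water displacement to the lateral malleolus at injection and 2 h later; the difference is edema. % inhibition vs controls; Student's t-test.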
(In the carrageenan paw model, swelling and tenderness develop within hours.)

For another assay, the system named is Mus musculus. Briefly: Analgesic activity against acetic acid-induced writhing in mouse at 3.12 mg/kg.
Assay [2] deals with Rattus norvegicus. Briefly: Antiinflammatory activity against carrageenan-induced edema in Sprague-Dawley rat at 200 mg/kg, po. In short, it runs like this: (§1)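 Rats were dosed orally by gastric intubation with a homogenized suspension in 0.5% carboxymethylcellulose (1 mL/100 g); controls received vehicle alone. After 60 min, 0.1 mL of 1% carrageenan in saline was injected into the plantar surface of the right hind paw. Paw volume was measured by water displacement at injection and 2 h later. Edema was taken as the difference, with % inhibition versus controls (mean ± SD, Student's t-test).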

For assay [3], the system named is Rattus norvegicus. Briefly: Antiinflammatory activity against carrageenan-induced edema in Sprague-Dawley rat at 100 mg/kg, po. In short, it runs like this: as §1
Assay [4] deals with Rattus norvegicus. Briefly: Antiinflammatory activity against carrageenan-induced edema in Sprague-Dawley rat at 50 mg/kg, po. In short, it runs like this:
as §1

For assay [5], the system named is Rattus norvegicus. Briefly: Antiinflammatory activity against carrageenan-induced edema in Sprague-Dawley rat at 6 mg/kg, po. In short, it runs like this:
as §1

Usually inhibition in vivo stands for the drop in the measured response relative to a control, in per cent. A lower inhibition in vivo goes with a weak effect.

Molecules are shown by their SMILES.

In the assay with Rattus norvegicus [1], `CCN(CC)C(=O)c1c(NCC(C)C)c2cccnc2n2c(C(C)C)nnc12` returned an inhibition in vivo at 25 mg/kg of 61%. In turn, `CCN(CC)C(=O)c1c(N2CCN(C)CC2)c2cccnc2n2c(C(C)C)nnc12` returned an Activity in the assay on Mus musculus of 85%. `CCc1nnc2c(C(=O)N(CC)CC)c(N(CC)C(=O)c3cccnc3)c3cccnc3n12`: in the assay with Rattus norvegicus [2], the inhibition in vivo at 200 mg/kg was determined as 51%. The same compound had an inhibition in vivo at 100 mg/kg with Rattus norvegicus [3] of 31%. Compound `CCN(CC)C(=O)c1c(N(CC(C)C)C(C)=O)c2cccnc2n2c(C(C)C)nnc12` showed an inhibition in vivo at 200 mg/kg in the assay with Rattus norvegicus [2] of 5%. Regarding `CCOC(=O)Cc1nnc2c(C(=O)N(CC)CC)c(NCC(C)C)c3cccnc3n12`, the inhibition in vivo at 200 mg/kg in the assay with Rattus norvegicus [2] came out at 65%. In the assay with Rattus norvegicus [3], this compound came in with an inhibition in vivo at 100 mg/kg of 35%. The compound also had an inhibition in vivo at 50 mg/kg with Rattus norvegicus [4] of 21%. With `CCN(CC)C(=O)c1c(NCC(C)C)c2cccnc2n2c(C(=O)N(CC)CC)nnc12`, 200 mg/kg produced 60% inhibition in vivo in the assay on Rattus norvegicus [2]. The same compound yielded an inhibition in vivo at 100 mg/kg with Rattus norvegicus [3] of 30%.

`CCCN(CCC)C(=O)c1nnc2c(C(=O)N(CC)CC)c(NCC(C)C)c3cccnc3n12` registered an inhibition in vivo at 200 mg/kg with Rattus norvegicus [2] of 35%. `CCCCNc1c(C(=O)N(CC)CC)c2nnc(CC(=O)NCC(C)C)n2c2ncccc12` yielded an inhibition in vivo at 200 mg/kg in the assay with Rattus norvegicus [2] of 0%. Consider `CCN(CC)C(=O)c1c(NCC(C)C)c2cccnc2n2c(CC(=O)Nc3nccs3)nnc12`, for which the inhibition in vivo at 200 mg/kg in the assay on Rattus norvegicus [2] was determined as 18%. The compound `CCOC(=O)C(C)c1nnc2c(C(=O)N(CC)CC)c(NCC(C)C)c3cccnc3n12` (stereo not given) gave an inhibition in vivo at 200 mg/kg in the assay with Rattus norvegicus [2] of 12%. Still for that read-out and setting: the same measure for `CCN(CC)C(=O)c1c(NCC(C)C)c2cccnc2n2c(CC(=O)NCC(C)C)nnc12`: 18%; for `CCOC(=O)c1nnc2c(C(=O)N(CC)CC)c(NCC(C)C)c3cccnc3n12`: 20%. As for `CCNc1c(C(=O)N(CC)CC)c2nnc(C(C)C)n2c2ncccc12`, testing at 25 mg/kg in the assay with Rattus norvegicus [1] gave an inhibition in vivo of 61%.

For the compound `CCN(CC)C(=O)c1c(Cl)c2cccnc2n2c(C(=O)N(C(C)C)C(C)C)nnc12`, 200 mg/kg produced 30% inhibition in vivo with Rattus norvegicus [2]. In the assay with Rattus norvegicus [2], `CCNc1c(C(=O)N(CC)CC)c2nnc(CC(=O)OCC)n2c2ncccc12` gave an inhibition in vivo at 200 mg/kg of 0%. In the assay on Rattus norvegicus [5], `COc1ccc2c(c1)c(CC(=O)O)c(C)n2C(=O)c1ccc(Cl)cc1` [INDOMETHACIN] had an inhibition in vivo at 6 mg/kg of 92%.

(Values after ChEMBL document CHEMBL1149793, “1,8-Naphthyridines VI. Synthesis and anti-inflammatory activity of 5-(alkylamino)-N,N-diethyl[1,2,4]triazolo[4,3-a][1,8]naphthyridine-6-carboxamides with a new substitution pattern on the triazole ring” (2008).)
